Screening data from PubChem BioAssay.
Plk1 PBD FP – inhibitors of human Plk1 polo box domain binding; P53350; Plk1 PBD phosphopeptide binding, fluorescence polarization; inhibition, %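 (tested at about 20 µM)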; 97,000 tested, 0.13% active; AID 693; in the data active means inhibition above about 34%, passing the limit was not always enough
EphB4 ephrin blk – EphB4-ephrin-B2 interaction antagonism | AID 720 | EphB4 LBD / TNYL-RAW-Alexa532 peptide, fluorescence polarization | inhibition, % at 7 µM | P54760 | 97,000 tested, 0.15% active;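 active means inhibition above the screen-wide mean inhibition plus 3 SD, cut at about 15% in these data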;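 further: 0% = DMSO wells and 100% = excess unlabeled TNYL-RAW peptide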
Target sequence (P54760 whole entry, looked up, the tested form may be a part): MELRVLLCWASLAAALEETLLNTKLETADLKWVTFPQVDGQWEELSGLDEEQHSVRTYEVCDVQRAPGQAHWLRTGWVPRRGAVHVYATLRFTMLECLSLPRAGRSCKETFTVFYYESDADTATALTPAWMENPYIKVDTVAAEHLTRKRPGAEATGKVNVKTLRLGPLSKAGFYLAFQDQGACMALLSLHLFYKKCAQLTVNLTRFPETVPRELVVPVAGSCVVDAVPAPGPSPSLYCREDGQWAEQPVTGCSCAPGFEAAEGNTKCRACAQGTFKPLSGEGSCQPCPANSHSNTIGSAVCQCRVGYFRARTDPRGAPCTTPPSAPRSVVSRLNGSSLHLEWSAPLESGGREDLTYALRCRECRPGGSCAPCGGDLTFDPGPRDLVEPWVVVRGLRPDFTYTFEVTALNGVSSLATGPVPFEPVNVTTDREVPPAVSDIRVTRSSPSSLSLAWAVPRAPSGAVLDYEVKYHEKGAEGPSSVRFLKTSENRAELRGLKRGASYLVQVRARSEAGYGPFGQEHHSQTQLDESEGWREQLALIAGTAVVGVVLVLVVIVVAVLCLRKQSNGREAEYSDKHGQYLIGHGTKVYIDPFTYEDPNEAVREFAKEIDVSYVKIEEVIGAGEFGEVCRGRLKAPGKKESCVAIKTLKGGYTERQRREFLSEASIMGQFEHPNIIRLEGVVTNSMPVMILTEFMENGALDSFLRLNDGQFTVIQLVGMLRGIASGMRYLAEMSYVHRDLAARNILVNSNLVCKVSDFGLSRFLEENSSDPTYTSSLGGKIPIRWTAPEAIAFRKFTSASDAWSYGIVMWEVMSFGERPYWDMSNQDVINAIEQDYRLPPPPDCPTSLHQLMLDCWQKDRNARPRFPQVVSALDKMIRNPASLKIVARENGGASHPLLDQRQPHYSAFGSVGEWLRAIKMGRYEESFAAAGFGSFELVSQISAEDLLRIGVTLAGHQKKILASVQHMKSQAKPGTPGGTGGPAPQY
FAK blocker – FAK (human) kinase inhibition | 97,000 tested, 0.84% active | AID 727 | inhibition, %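 (tested at 7 µM)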 | biochemical FAK kinase activity assay | Q05397; in the data active means inhibition above about 19%;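 further: 0% = DMSO and 100% = reference compound high control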
Rev-RRE block – disrupts HIV-1 Rev binding to RRE RNA; Rev peptide-RRE RNA binding, FRET; inhibition, % at 8 µM; 97,000 tested, 0.79% active;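 active means inhibition above the screen-wide mean plus 3 SD, cut at about 35% in these data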;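 further: 0% = median DMSO wells and 100% = median Neomycin B control wells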
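Assay system: labelled RRE RNA duplex and labelled Rev peptide / Medium: HEPES pH 7.5 salt buffer with EDTA / Reagent: labelled Rev peptide / Schedule: 5 + 15 min at 25 °C / Signal: FRET, excitation 480 nm, emission 540 nm donor and 671 nm acceptor / Benchmarks: DMSO and neomycin B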
Cav32 inh – blocks human Cav3.2 T-type calcium channel. O95180. Cav3.2-expressing cells, Fluo-4 calcium fluorescence FDSS; stronger effect = lower value. B-score at 10 µM. 100,000 tested, 4% active;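 active means single-dose well whose peak fluorescence ratio is a statistical outlier from its plate by either plate-standardised score or position-corrected B-score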
PLK1 inh – inhibitors of human PLK1 kinase | recombinant PLK1 kinase, TR-FRET peptide phosphorylation | inhibition, % at 10 µM | 97,000 tested, 0.53% active | AID 619;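 active means inhibition of 50% or more in the single-concentration screen; inactive means inhibition below 50%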;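 further: 0% = DMSO max control and 100% = H-89 dihydrochloride min control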
The depositor's hits bear a star; x = not tested or not shown. Rows were chosen to be rich in hits. Some 5.3% of all compounds tested hit in one or more screens of this group.

SMILES | Plk1 PBD FP | EphB4 ephrin blk | FAK blocker | Rev-RRE block | Cav32 inh | PLK1 inh
Cc1ccc(-c2nc(CS(=O)CC(=O)NCc3ccc(Cl)cc3)c(C)o2)cc1 (centres undefined) | 11 | -1 | 1 | 6 | -6* | 69*
Clc1ccc(-c2noc(CSc3nnc(Cc4cccs4)n3-c3ccccc3)n2)cc1 | -6 | 6 | 7 | 4 | -5.7* | -1
Cn1c(Cl)c(C(=O)Nc2ccc(Cl)cc2)c2ccccc21 | -4 | 2 | -9 | -2 | 0.26 | -1
O=S(=O)(c1ccc2c(c1)oc1ccccc12)N1CCOCC1 | -24 | 3 | 0 | -3 | -0.58 | -5
COc1ccc(OC)c(S(=O)(=O)N(C)CC(=O)N2CCN(c3ccc(F)cc3)CC2)c1 | 7 | 5 | 2 | 9 | 1.4 | 4
COc1cc(OC)c(NC(=O)CCc2ccccc2)cc1Cl | -1 | -8 | 2 | 9 | -2.3 | -3
CN1C(=O)c2cccc3c(S(=O)(=O)Nc4ccccn4)ccc1c23 | 0 | 2 | 10 | 8 | 0.59 | -1
CCC1CCCCN1S(=O)(=O)c1ccc(C(=O)Nc2nnc(-c3ccccc3Cl)o2)cc1 (centres undefined) | 14 | 2 | -7 | 12 | -7.9* | -19
COc1ccccc1NC(=O)CSc1nnc(Cc2ccccc2)o1 | 4 | -9 | 0 | 2 | 0.36 | -8
Cn1cccc1-c1nc2ccccc2n1Cc1ccccc1 | 17 | -5 | 1 | 6 | -4.7* | -9
Cc1ccc(C)c(N2CCN(c3nnnn3-c3ccccc3)CC2)c1 | 12 | 1 | 0 | 11 | -2.5 | -6
O=C(NCc1ccco1)c1ccccc1NS(=O)(=O)c1ccc(Cl)s1 | -10 | 1 | 0 | 0 | -7.4* | -29
COC(=O)C1=C(C(=O)OC)[C@@H]2N(C)c3ccc(OC)cc3[C@@]23C[C@@H](C(=O)OC)N(C(=O)c2cc(C)oc2C)C3=N1 | x | x | x | x | 0.07 | x
CN(C1CCCCC1)S(=O)(=O)c1ccc(NC(=S)NC(=O)c2cccs2)cc1 | -30 | 1 | 2 | 1 | -5.7* | -16
COC(=O)CCn1nnc(-c2ccc(C(C)C)cc2)n1 | 5 | 0 | 2 | 11 | -5.4* | 2
O=C(CCN1C(=O)c2ccccc2C1=O)N1CCN(Cc2ccc(Cl)cc2Cl)CC1 | x | x | x | x | -6* | x
COCC(=O)Nc1cccc2ccccc12 | -7 | 1 | 2 | 10 | 0.11 | -6
CNC(=S)N1N=C(c2ccc(C)cc2)CC1c1ccc(OC)cc1 (centres undefined) | 22 | 1 | -3 | -1 | -4.1* | -13
CCN(CC)S(=O)(=O)c1cccc(NC(=O)C(=O)c2c(-c3ccccc3)cc3ccccn23)c1 | -17 | 5 | 1 | 11 | x | -9
CSc1nc(Cl)cc(N(CCO)CCO)n1 | 25 | -5 | -5 | 7 | -0.25 | -5
O=C(NCc1ccco1)c1ccccc1NS(=O)(=O)c1cccs1 | 3 | 0 | 5 | 7 | 0.18 | -6
CCc1cc2cc(C(=O)N3CCN(Cc4ccccc4)CC3)sc2s1 | 5 | 6 | 2 | 6 | -4.8* | 2
Cc1ccc(C(=O)NCc2ccc3c(c2)OCO3)cc1S(=O)(=O)N1CCOCC1 | 7 | -4 | -1 | 0 | 0.04 | -15
COc1cc(Nc2nc3ccccc3n3nnnc23)cc(OC)c1OC | 6 | 0 | -4 | 1 | 0.18 | -12
COC(=O)C1=C(C)N(C)C(C)=C(C(=O)OC)C1c1ccc(F)c(Br)c1 | 0 | -5 | -3 | 6 | -6.8* | -1
SMILES | Plk1 PBD FP | EphB4 ephrin blk | FAK blocker | Rev-RRE block | Cav32 inh | PLK1 inh
CC(C)(C)n1nnnc1CN1C2CCC1CC(NC(=O)Nc1ccccc1)C2 (centres undefined) | 4 | -1 | 2 | 2 | 1.2 | -6
Cc1ccc2c(CC(=O)OC(C)C(=O)NCc3ccc4c(c3)OCO4)coc2c1 (centres undefined) | 2 | 1 | -4 | 6 | -5.1* | -11
CSc1nc2ccc(S(=O)(=O)NC3CCCCC3)cc2s1 | 8 | -1 | 3 | 12 | x | -2
Cc1ccccc1C(=O)Nc1nc(=S)ss1 | 16 | 8 | 6 | 9 | -5* | -11
Cc1nn(Cc2ccccc2)c(C)c1NC(=O)c1cc(-c2ccco2)on1 | -16 | 1 | -1 | 7 | -6.2* | -15
CCCCCCNC(=O)C(C#N)c1nc2ccccc2nc1N1CCCC1 (centres undefined) | -2 | -2 | -4 | 14 | -7.1* | -9
CCO[C@@H]1OC(C(=O)N2CCN(Cc3ccccc3)CC2)=C[C@H](c2csc3ccccc23)[C@H]1CCCO | x | x | x | x | -0.86 | x
CC(=O)Nc1ccc(S(=O)(=O)NCc2ccc3c(c2)cc(C)n3C)cc1 | 13 | -7 | 5 | 2 | -0.19 | 62*
CC1=NOC(=O)/C1=C/c1ccc(-c2ccc(Cl)cc2)o1 | -6 | 3 | -5 | 10 | 0.14 | -11
Cc1ccc2oc(-c3cccc(NC(=S)NC(=O)/C=C/c4ccco4)c3)nc2c1 | -21 | -6 | 13 | 0 | x | -10
CC1CCCN(C(=O)c2ccc3c(=O)n(Cc4ccc5c(c4)OCO5)c(=S)[nH]c3c2)C1 (centres undefined) | -8 | -7 | 3 | -2 | -5.3* | -17
Cc1oc(-c2cccc(Cl)c2)nc1CN1CCC(C(=O)NCc2cccnc2)CC1 | 1 | -6 | -2 | 3 | 1.1 | 1
Cc1cc(C)cc(-n2c(C)cc(/C=N/NC(=O)CSc3ncccn3)c2C)c1 | -7 | -6 | -1 | -6 | -6.8* | -11
CCc1ccc(S(=O)(=O)NCCc2csc(-c3ccccc3)n2)s1 | -12 | -2 | 2 | 18 | -4.5* | -14
O=C(O)c1ccc(-c2ccccc2Cl)o1 | -14 | -7 | 0 | 8 | 0.59 | -5
Cc1cc(C)cc(OCC(=O)N2N=C(C(F)(F)F)CC2(O)C(C)(C)C)c1 (centres undefined) | -15 | 2 | 2 | 5 | -4.3* | -6
CC1(C)Cc2c(c(N3CCOCC3)nc3sc(C#N)c(N)c23)CS1 | -17 | -1 | 0 | 3 | 1.1 | -6
COc1ccc(NC(=O)C2CCCN2S(=O)(=O)c2ccc3c(c2)CCC(=O)N3)cc1 (centres undefined) | 17 | -7 | 0 | 1 | -4.1* | -13
O=C(CC1Oc2ccccc2NC1=O)NC1CCCC1 (centres undefined) | -11 | 4 | -4 | 7 | 0.64 | 69*
OCCNc1nc(Nc2cc(Cl)ccc2OC2CCCC2)nc(N2CCCC2)n1 | x | x | x | x | -0.1 | x
O=C(Nc1nc(-c2ccccc2)cs1)C1CCCN(S(=O)(=O)c2ccccc2)C1 (centres undefined) | 2 | 2 | 0 | 9 | -3.4 | -12
COc1ccc(OC)c(-n2c(SCC(N)=O)nnc2-c2c[nH]c3ccccc23)c1 | 20 | 0 | 4 | 6 | 2 | 70*
